Data as given in publication PMC5548007 (European journal of medicinal chemistry, 2017).
Like-named read-outs stand apart in the source and are kept apart here.

Assays:
PC-3 cells [1] = assay: Cell cycle analysis by flow cytometry with propidium iodide staining; assay type: cell-based, human; details: for Cell cycle phase of arrest: PC-3, 28 at 5 μM, 46 at 4 μM
Outline: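 PC-3 cells were seeded at 200,000/well and allowed to attach for 3 h. They were treated with test compound at 4 or 5 μM, or DMSO vehicle, at 37 °C and harvested at 16 or 24 h, including floating cells. Cells were fixed in cold 80% ethanol for 30 min at 4 °C and RNase-treated for 30 min at 37 °C. Staining used propidium iodide (50 μg/mL stock) for 30 min, and DNA content was read by flow cytometry within 0.5–1 h.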

rats = assay: Acute in vivo toxicity in rats; details: oral 10 mg/kg
Outline: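 Male Sprague-Dawley rats (250–300 g), n = 4, dosed once by oral gavage at 10 mg/kg in 5% DMSO / 40% PEG 400 / 55% saline. Dosing was part of a pharmacokinetic study, with tail-vein blood drawn at 1, 3, 6 and 24 h. Time to death after oral dosing was recorded in hours.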

[2] = Oral pharmacokinetic study in Sprague-Dawley rats; assay type: in vivo, rat; details: single oral dose 10 mg/kg
Outline: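 Male Sprague-Dawley rats (250–300 g, n = 4) received a single 10 mg/kg oral gavage in 5% DMSO/40% PEG 400/55% saline. Tail-vein blood was taken into EDTA at 1, 3, 6 and 24 h, and plasma was stored at −80 °C. Plasma was extracted with chloroform/methanol (2:1) using a 13C2,15N-tamoxifen internal standard. Quantitation was by UPLC–triple-quadrupole MS/MS with a water/acetonitrile 0.05% formic acid gradient.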

[3] = Metabolic profiling by liver microsome incubation; assay type: in vitro ADME, human; details: 37 °C, 60 min, NADPH; mono-hydroxylation products by HRMS
Outline: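 Pooled human liver microsomes in potassium phosphate buffer (pH 7.4) with NADPH solutions A and B were preincubated for 5 min at 37 °C. Test compound was added from a 10 mM stock and incubated for 60 min at 37 °C. Methanol stopped the reaction, and samples were centrifuged at 10,000 × g for 4 min at 4 °C. Supernatant was analysed by UHPLC with high-resolution mass spectrometry.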

[4] = tested on: three human prostate cancer cell lines; assay: Anti-proliferative potency across three prostate cancer cell lines; assay type: cell-based; details: read-out: IC50 range in three prostate cancer cell lines
Outline: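 Human prostate cancer cells were grown at 37 °C in 5% CO2: PC-3 and LNCaP in RPMI-1640, DU-145 in EMEM, each with 10% FBS and 1% penicillin/streptomycin. Cells were seeded at 3,200/well and exposed to test compound for 3 days, with DMSO as vehicle control. WST-1 reagent was added for 3 h at 37 °C and absorbance read at 430 nm. IC50 came from linear inhibition over ≥5 doses, averaged over triplicates.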

DU145 cells = assay: WST-1 cell proliferation assay, DU145; assay type: cell-based; details: Homo sapiens, DU-145, 72 h, read-out: IC50 DU145
Outline: (§1)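 PC-3 and LNCaP cells grown in RPMI-1640, DU145 in EMEM, each with 10% FBS and 1% penicillin/streptomycin at 37 °C, 5% CO2. Cells seeded at 3,200/well, then exposed 3 days to at least five doses of test compound, with DMSO as vehicle control. WST-1 reagent added for 3 h at 37 °C, absorbance read at 430 nm. IC50 taken from linear inhibition plot; mean ± SD of triplicates.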

PC-3 cells [5] = details: cited from earlier work
LNCaP cells = assay: WST-1 cell proliferation assay, LNCaP; assay type: cell-based; details: Homo sapiens, 72 h, read-out: IC50 LNCaP
Outline: as §1

[6] = mice, single oral dose 1 mg/kg; cited from earlier work
PC-3 cells [7] = assay: WST-1 cell proliferation assay, PC-3; assay type: cell-based; details: Homo sapiens, PC-3, 72 h, read-out: IC50 PC-3
Outline: as §1

## CCC(C)n1ccnc1/C=C/C(=O)/C=C/c1sc(C)nc1C(F)(F)F (stereo not drawn) [Compd 28, (1E,4E)-1-(1-(sec-Butyl)-1H-imidazol-2-yl)-5-(2-methyl-4-(trifluoromethyl)thiazol-5-yl)penta-1,4-dien-3-one]
PC-3 cells [1]; 5 μM, 16 h
  Lower cell population at G2 phase vs control, 16 h: 10%
PC-3 cells [1]; 5 μM, 24 h
  Higher cell population at G0/G1 phase vs control, 24 h: 4%
  Lower cell population at G2 phase vs control, 24 h: 3%
PC-3 cells [1]
  Cell cycle phase of arrest: cell cycle arrest at the G0/G1 phase
rats
  Acute in vivo toxicity (tolerability): without observed toxicity
[2]
  Peak plasma concentration in molar units: 5.27 µM
[3]
  Major metabolic products detected after microsomal incubation: three major metabolic products

## CCCn1ccnc1/C=C/C(=O)/C=C/c1nc2ccccc2n1CCC [Compd 46, (1E,4E)-1-(1-Propyl-1H-benzo[d]imidazole-2-yl)-5-(1-propyl-1H-imidazole-2-yl)penta-1,4-dien-3-one]
PC-3 cells [1]
  Cell cycle phase of arrest: cell cycle arrest at the G0/G1 phase
rats
  Time to death after oral dosing: about 48 hours

## CCn1c(/C=C/C(=O)/C=C/c2sc(C)nc2C(F)(F)F)nc2ccccc21 [Compd 49, (1E,4E)-1-(1-Ethyl-1H-benzo[d]imidazol-2-yl)-5-(2-methyl-4-(trifluoromethyl)thiazol-5-yl)penta-1,4-dien-3-one]
rats
  Acute in vivo toxicity (tolerability): without observed toxicity
[3]
  Major metabolic products detected after microsomal incubation: two major metabolic products

## CC(C)n1c(/C=C/C(=O)/C=C/c2ccccn2)nc2ccccc21 [Compd 58, (1E,4E)-1-(1-Isopropyl-1H-benzo[d]imidazol-2-yl)-5-(pyridin-2-yl)penta-1,4-dien-3-one]
rats
  Time to death after oral dosing: ~72 h
[4]
  IC50: 0.03 to 0.12 µM

## COc1cc(/C=C/C(=O)CC(=O)/C=C/c2ccc(O)c(OC)c2)ccc1O [Curcumin]
DU145 cells
  IC50: 26.2 ± 0.65 µM
PC-3 cells [5]
  Cell cycle phase of arrest: G1/S phase
LNCaP cells
  IC50: 13.6 ± 2.69 µM
[6]
  Area under curve (AUC): 2.85 ng·h/mL
PC-3 cells [7]
  IC50: 25.4 ± 2.15 µM
